From ChEMBL document CHEMBL1128210, “Structure-activity relationship of omeprazole and analogues as Helicobacter pylori urease inhibitors” (J Med Chem, 1995)

Key:
Helicobacter pylori [1] = test: Urease activity in H pylori, CCUG 15818, at 10 uM
How it was run: (§1)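 CCUG 15818 grown 3 days at 37 °C microaerophilic on Columbia blood agar, washed three times in PBS at assay pH, set to A560 0.3. Cells preincubated with compound (MeOH or DMSO, ≤1% solvent) for 30 min at 37 °C, then mixed 1:1 with 200 mM urea for 10 min. Ammonia read by nitroprusside-catalysed phenol–hypochlorite at A650 against (NH4)2SO4. Compound colour blank subtracted; expressed as % of control.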

[2] = Half life at pH 7 is a measure of the rate by which the compound is converted to the active species; type: ADME; conditions: buffer
[3] = Relative retention time of the compound; type: ADME
[4] = pKa value of the compound (benzimidazole ring substitutions dependent); type: physicochemical; conditions: read-out: pKabz
[5] = pKa value of the compound (pyridine ring substitutions dependent); type: physicochemical; conditions: read-out: pKapy
Helicobacter pylori [6] = test: Urease activity in wild type H pylori, CCUG 15818, at 100 uM; how it was run: as §1
Helicobacter pylori [7] = test: Urease activity was determined in wild type-H pylori, CCUG 15818, at a concentration of 1 uM; how it was run: as §1
Helicobacter pylori [8] = test: Urease activity was determined in wild type-H pylori, CCUG 15818, at a concentration of 10 uM at pH 6
Helicobacter pylori [9] = test: Urease activity was determined in wild type-H pylori, CCUG 15818, at a concentration of 1 uM at pH 6
[10] = pKa value of the compound (pyridine ring substitutions dependent) at pH 6; type: physicochemical; conditions: read-out: pKapy
[11] = Relative retention time at pH 6; type: ADME; conditions: buffer
Helicobacter pylori [12] = test: Urease activity was determined in wild type-H pylori, CCUG 15818, at a concentration of 100 uM at pH 6
[13] = pKa value of the compound (benzimidazole ring substitutions dependent) at pH 6; type: physicochemical; conditions: read-out: pKabz
[14] = Half life at pH 6 is a measure of the rate by which the compound is converted to the active species.; conditions: buffer
Helicobacter pylori [15] = test: Urease activity was determined in wild type-H pylori, CCUG 15818 in the presence of beta mercaptoethanol at a concentration of 1 uM
How it was run: (§2)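 Intact CCUG 15818 cells (A560 0.3, washed in PBS) preincubated 30 min at 37 °C with compound at 1, 10 or 100 μM plus 100 μM β-mercaptoethanol. Urea was then added 1:1 from a 200 mM solution. After 10 min, ammonia was measured by indophenol (phenol–hypochlorite/nitroprusside) absorbance at 650 nm and expressed as % of control.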

Helicobacter pylori [16] = test: Urease activity was determined in wild type-H pylori, CCUG 15818 in the presence of beta mercaptoethanol at a concentration of 10 uM; how it was run: as §2
Helicobacter pylori [17] = test: Urease activity was determined in wild type-H pylori, CCUG 15818 in the presence of beta mercaptoethanol at a concentration of 100 uM; how it was run: as §2
Helicobacter pylori [18] = test: Urease activity was determined in wild type-H pylori, CCUG 15818, at a concentration of 10 nM
How it was run: (§3)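 Washed whole cells grown 3 days at 37 °C under microaerophilic conditions, resuspended in PBS at assay pH to A560 = 0.3. Compound (in MeOH or DMSO, ≤1% solvent) preincubated 30 min at 37 °C with shaking. 200 mM urea added 1:1; stopped after 10 min with phenol–nitroprusside/hypochlorite reagents, 15 min colour, A650 vs (NH4)2SO4 standard; percent of control.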

Helicobacter pylori [19] = test: Urease activity was determined in wild type-H pylori, CCUG 15818, at a concentration of 100 nM; how it was run: as §3
Helicobacter pylori [20] = test: Urease activity was determined in wild type-H pylori, CCUG 15818, at a concentration of 1 nM; how it was run: as §3

SMILES	Urease activity (% of control) (Helicobacter pylori [1])	half-life [2]	Log k'o [3]	pKa [4]	pKa [5]	Urease activity (% of control) (Helicobacter pylori [6])	Urease activity (% of control) (Helicobacter pylori [7])	further results
COc1ccc2[nH]c([S+]([O-])Cc3nccc(OC(C)C)c3C)nc2c1 (configuration not stated)	35%	1.5 h	1.22	8.9	5.1	0%	86%	–
COc1c(OCC2CC2)ccnc1C[S+]([O-])c1nc2cc(F)ccc2[nH]1 (configuration not stated)	94%	50 h	1.16	8.4	3.8	84%	104%	–
Cc1c(OCC(F)(F)F)ccnc1C[S+]([O-])c1nc2ccccc2[nH]1 (configuration not stated) [LANSOPRAZOLE]	103%	13 h	1.1	8.7	3.9	29%	105%	–
COc1ccc2[nH]c([S+]([O-])Cc3ncc(C)c(OC)c3C)nc2c1 (configuration not stated) [OMEPRAZOLE]	96%	23 h	0.83	8.7	4	64%	109%	Control (Helicobacter pylori [8]): 88%; Control (Helicobacter pylori [9]): 115%; pKa [10]: 4; Log k'o [11]: 0.83; Control (Helicobacter pylori [12]): 28%; pKa [13]: 8.7; half-life [14]: 0.917 h
COc1ccnc(C[S+]([O-])c2nc3cc(C(C)(C)C)ccc3[nH]2)c1C (configuration not stated)	42%	1 h	1.55	9.1	4.8	1%	–	Control (Helicobacter pylori [15]): 105%; Control (Helicobacter pylori [16]): 95%; Control (Helicobacter pylori [17]): 106%
COc1ccnc(C[S+]([O-])c2nc3c(F)cc(F)cc3[nH]2)c1 (configuration not stated)	89%	32 h	0.09	7.6	4.1	80%	106%	–
CCOc1ccnc(C[S+]([O-])c2nc3ccccc3[nH]2)c1C (configuration not stated)	38%	0.9 h	0.92	8.8	4.9	8%	76%	–
COc1ccnc(C[S+]([O-])c2nc3cc(F)c(F)cc3[nH]2)c1OC (configuration not stated)	–	69 h	0.6	7.8	3.6	–	–	–
Cc1cc(C)c(C[S+]([O-])c2nc3cc(Cl)ccc3[nH]2)nc1C (configuration not stated)	105%	–	–	–	–	164%	97%	–
COc1ccnc(C[S+]([O-])c2nc3cc4c(cc3[nH]2)CCC4)c1C (configuration not stated)	35%	1.17 h	1.21	9.4	4.9	0%	36%	–
COc1ccnc(C[S+]([O-])c2nc3c(F)cccc3[nH]2)c1 (configuration not stated)	95%	23 h	0.26	7.5	4.4	58%	93%	–
COc1ccnc(C[S+]([O-])c2nc3cc(CO)ccc3[nH]2)c1C (configuration not stated)	38%	1 h	0.18	8.6	4.7	32%	72%	–
COc1ccc2[nH]c(SCc3ncc(C)c(OC)c3C)nc2c1	101%	–	–	–	–	99%	109%	–
NP(N)(=O)NC(=O)c1ccc(F)cc1	–	–	–	–	–	–	–	Control (Helicobacter pylori [18]): 10%; Control (Helicobacter pylori [19]): 0%; Control (Helicobacter pylori [20]): 80%
